In ChEMBL document CHEMBL3739352, “Anticonvulsant activity, crystal structures, and preliminary safety evaluation of N-trans-cinnamoyl derivatives of selected (un)modified aminoalkanols” (Eur J Med Chem, 2016) one finds Activity and Rm data, which are given here for five molecules.

Each structure is given as a SMILES string. Calls of active or inactive are those of the source. The rule behind the calls is not given here.

The subject of series [1] is Mus musculus. Put plainly: Neurotoxicity in albino Carworth Farms No.1 mouse at 300 mg/kg, ip after 0.5 hrs by rotarod test. Format: toxicity, organism-based. The following applies: in vivo. The essentials:
(§1)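 Mice (albino Carworth Farms No.1) were dosed i.p. at 30, 100 or 300 mg/kg in 0.5% methylcellulose. They were tested 0.5 and 4 h later on a 1-inch knurled rod rotating at 6 rpm. Neurotoxicity was scored if a mouse could not stay on the rod for at least 1 min in each of three trials. Results are given as animals toxic/animals tested, with deaths noted.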
(In general: Falling from the rotarod earlier than controls is read as motor impairment.)

For series [2], the system named is Mus musculus. Put plainly: Neurotoxicity in albino Carworth Farms No.1 mouse at 100 mg/kg, ip after 0.5 hrs by rotarod test. The conditions noted are these: in vivo. The series is classed as toxicity, organism-based. The method in brief: as §1
The test system of series [3] is Mus musculus. Put plainly: Anticonvulsant activity in albino Carworth Farms No.1 mouse assessed as protection against subcutaneous dosed pentetrazol-induced seizures at 300 mg/kg, ip after 4 hrs. The series is classed as functional, organism-based. The essentials: (§2)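 Mouse i.p. screen in Carworth Farms No.1 albino mice at 30, 100 or 300 mg/kg in 0.5% methylcellulose. Testing was at 0.5 and 4 h after injection, by maximal electroshock or by subcutaneous pentetrazol challenge. Scoring was number protected / number used.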

Series [4] has as its system Mus musculus. The experiment in a line: Neurotoxicity in albino Carworth Farms No.1 mouse at 30 mg/kg, ip after 0.5 hrs by rotarod test. The conditions noted are these: in vivo. Format: toxicity, organism-based. The essentials:
as §1

For series [5], the system named is Mus musculus. Put plainly: Anticonvulsant activity in albino Carworth Farms No.1 mouse assessed as protection against subcutaneous dosed pentetrazol-induced seizures at 300 mg/kg, ip after 0.5 hrs. Format: functional, organism-based. The method in brief: as §2
In series [6] the test system is Mus musculus. Put plainly: Anticonvulsant activity in albino Carworth Farms No.1 mouse assessed as protection against subcutaneous dosed pentetrazol-induced seizures at 100 mg/kg, ip after 4 hrs. The series is classed as functional, organism-based. The method in brief:
as §2

The test system of series [7] is Mus musculus. The experiment in a line: Anticonvulsant activity in albino Carworth Farms No.1 mouse assessed as protection against subcutaneous dosed pentetrazol-induced seizures at 100 mg/kg, ip after 0.5 hrs. The series is classed as functional, organism-based. The essentials:
as §2

Series [8] deals with Mus musculus. The experiment in a line: Anticonvulsant activity in albino Carworth Farms No.1 mouse assessed as protection against subcutaneous dosed pentetrazol-induced seizures at 30 mg/kg, ip after 4 hrs. Format: functional, organism-based. The method in brief:
as §2

For series [9], the system named is Mus musculus. Put plainly: Anticonvulsant activity in albino Carworth Farms No.1 mouse assessed as protection against subcutaneous dosed pentetrazol-induced seizures at 30 mg/kg, ip after 0.5 hrs. The series is classed as functional, organism-based. The method in brief:
as §2

In series [10] the test system is Mus musculus. The experiment in a line: Anticonvulsant activity in albino Carworth Farms No.1 mouse assessed as protection against maximal electroshock-induced seizures at 300 mg/kg, ip after 4 hrs. The series is classed as functional, organism-based. The method in brief: as §2
(Protection in the maximal electroshock model is a classic sign of anticonvulsant action.)

Series [11] has as its system Mus musculus. The experiment in a line: Anticonvulsant activity in albino Carworth Farms No.1 mouse assessed as protection against maximal electroshock-induced seizures at 300 mg/kg, ip after 0.5 hrs. The series is classed as functional, organism-based. The method in brief:
as §2

The subject of series [12] is Mus musculus. The experiment in a line: Anticonvulsant activity in albino Carworth Farms No.1 mouse assessed as protection against maximal electroshock-induced seizures at 100 mg/kg, ip after 4 hrs. The series is classed as functional, organism-based. The method in brief: as §2
For series [13], the system named is Mus musculus. The experiment in a line: Anticonvulsant activity in albino Carworth Farms No.1 mouse assessed as protection against maximal electroshock-induced seizures at 100 mg/kg, ip after 0.5 hrs. The series is classed as functional, organism-based. The essentials:
as §2

Series [14] deals with Mus musculus. Put plainly: Anticonvulsant activity in albino Carworth Farms No.1 mouse assessed as protection against maximal electroshock-induced seizures at 30 mg/kg, ip after 0.5 hrs. The series is classed as functional, organism-based. The essentials:
as §2

Series [15] concerns Mus musculus. Put plainly: Anticonvulsant activity in albino Carworth Farms No.1 mouse assessed as protection against maximal electroshock-induced seizures at 30 mg/kg, ip after 4 hrs. Format: functional, organism-based. The method in brief:
as §2

Series [16] relates to Mus musculus. The experiment in a line: Neurotoxicity in albino Carworth Farms No.1 mouse at 30 mg/kg, ip after 4 hrs by rotarod test. The series is classed as toxicity, organism-based. The following applies: in vivo. The essentials: as §1
Series [17] concerns Mus musculus. The experiment in a line: Neurotoxicity in albino Carworth Farms No.1 mouse at 100 mg/kg, ip after 4 hrs by rotarod test. The series is classed as toxicity, organism-based. The following applies: in vivo. The method in brief:
as §1

For series [18], the system named is Mus musculus. Put plainly: Neurotoxicity in albino Carworth Farms No.1 mouse at 300 mg/kg, ip after 4 hrs by rotarod test. Format: toxicity, organism-based. The conditions noted are these: in vivo. The method in brief: as §1
A short description of series [19]: Lipophilicity of the compound using 95% methanol in water at 1 mg/ml by RT-TLC analysis. The series is classed as physicochemical. The following applies: buffer. The essentials:
(§3)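 Reversed-phase TLC with a methanol–water mobile phase at the stated methanol content (v/v). Compounds were spotted from 1 mg/mL methanol solutions after 1 h chamber saturation and located under UV light. Rf was measured and RM = log(1/Rf − 1) calculated.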

The nature of series [20]: Lipophilicity of the compound using 90% methanol in water at 1 mg/ml by RT-TLC analysis. Format: physicochemical. The following applies: buffer. The method in brief:
as §3

Series [21] is described as follows: Lipophilicity of the compound using 85% methanol in water at 1 mg/ml by RT-TLC analysis. The series is classed as physicochemical. The following applies: buffer. The method in brief: as §3
The nature of series [22]: Lipophilicity of the compound using 75% methanol in water at 1 mg/ml by RT-TLC analysis. Format: physicochemical. The following applies: buffer. The method in brief:
as §3

Series [23] in a line: Lipophilicity of the compound using 65% methanol in water at 1 mg/ml by RT-TLC analysis. The following applies: buffer. The series is classed as physicochemical. The method in brief:
as §3

Series [24] in a line: Lipophilicity of the compound at 1 mg/ml by RT-TLC analysis relative to 0% methanol. Format: physicochemical. The conditions noted are these: methanol/water. The essentials:
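Reversed-phase TLC used methanol–water mobile phases of 95–65% methanol. Compounds were applied from 1 mg/mL methanol solutions after 1 h chamber saturation, with UV detection. RM = log(1/Rf − 1) was calculated at each methanol level and extrapolated linearly (RM = RM0 + bC) to 0% methanol to give RM0.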

Regarding `CC(=O)CNC(=O)/C=C/c1ccccc1`, the Activity result with Mus musculus [1], with Mus musculus [2], in the series with Mus musculus [4], in the series with Mus musculus [16], in the series with Mus musculus [17] and in the series on Mus musculus [18] was “Non-toxic” throughout. Moreover, the outcome with Mus musculus [3], in the series on Mus musculus [5], in the series on Mus musculus [6], in the series on Mus musculus [7], in the series on Mus musculus [8] and in the series with Mus musculus [9] was inactive. Further, the result in the series with Mus musculus [10], in the series with Mus musculus [12], in the series on Mus musculus [13], with Mus musculus [14] and in the series with Mus musculus [15] was inactive. In addition, the outcome with Mus musculus [11] was Active. For the same molecule, the Rm was -0.63 in series [19]; -0.52 in series [20]; -0.33 in series [21]; -0.21 in series [22]; 0.05 in [23]; 1.478 in series [24].
Turning to `COC(=O)C(NC(=O)/C=C/c1ccccc1)C(C)C` (racemic), the Activity entry in the series on Mus musculus [1], in the series on Mus musculus [2], in the series on Mus musculus [4], in the series with Mus musculus [16], in the series with Mus musculus [17] and with Mus musculus [18] was “Non-toxic” each time. For the same molecule, the result with Mus musculus [3], with Mus musculus [5], in the series with Mus musculus [6], in the series on Mus musculus [7], in the series with Mus musculus [8] and in the series with Mus musculus [9] was inactive. Also, the outcome with Mus musculus [10], with Mus musculus [12], in the series on Mus musculus [13], with Mus musculus [14] and in the series on Mus musculus [15] was inactive. For the same molecule, in the series with Mus musculus [11], the outcome was Active. In addition, the Rm in series [19] is -0.52; in series [20], -0.31; in series [21], -0.03; in series [22], 0.05; in [23], 0.58; in series [24] it was 2.742.
As for `CC(C)(CO)NC(=O)/C=C/c1ccccc1`, the Activity result in the series on Mus musculus [1], in the series with Mus musculus [2], in the series with Mus musculus [4], in the series with Mus musculus [16], in the series with Mus musculus [17] and with Mus musculus [18] was “Non-toxic” each time. For the same molecule, the result in the series with Mus musculus [3], in the series on Mus musculus [6], with Mus musculus [7], in the series on Mus musculus [8], in the series with Mus musculus [9] and in the series with Mus musculus [10] was inactive. Moreover, the result in the series on Mus musculus [12], with Mus musculus [13], in the series with Mus musculus [14] and with Mus musculus [15] was inactive. Further, the result with Mus musculus [5] and in the series with Mus musculus [11] was Active. Besides, the Rm in series [19] is reported as -0.63; in series [20], -0.5; in [21] it was -0.25; in series [22] it was -0.14; in [23] it was 0.29; in series [24], 2.151.
As for `O=C(/C=C/c1ccccc1)NCCCCCO`, the Activity result in the series with Mus musculus [1], in the series with Mus musculus [2], with Mus musculus [4], in the series on Mus musculus [16], in the series on Mus musculus [17] and with Mus musculus [18] was “Non-toxic” throughout. The result in the series with Mus musculus [3], in the series with Mus musculus [5], in the series on Mus musculus [6], with Mus musculus [7], with Mus musculus [8] and in the series with Mus musculus [9] was inactive. Also, the result with Mus musculus [10], with Mus musculus [11], in the series with Mus musculus [12], with Mus musculus [13], in the series with Mus musculus [14] and in the series on Mus musculus [15] was inactive. For the same molecule, the Rm is -0.69 in series [19]; -0.52 in series [20]; -0.27 in series [21]; -0.18 in series [22]; 0.19 in series [23]; 1.983 in series [24].
For `CCC(COC(C)=O)NC(=O)/C=C/c1ccccc1` (configuration not stated), the Activity entry in the series with Mus musculus [1], with Mus musculus [2] and in the series with Mus musculus [4] was “Non-toxic” in each case. The result with Mus musculus [3], in the series on Mus musculus [5], in the series with Mus musculus [6], with Mus musculus [7], with Mus musculus [8] and in the series with Mus musculus [9] was inactive. For the same molecule, the result in the series on Mus musculus [10], with Mus musculus [11], in the series with Mus musculus [12], with Mus musculus [13], in the series with Mus musculus [14] and in the series on Mus musculus [15] was inactive. Further, the Rm is -0.58 in [19]; -0.43 in series [20]; -0.14 in series [21]; -0.05 in series [22]; 0.29 in series [23]; 2.118 in series [24].
